# According to article PMC7439260 (ACS Omega, 2020):
# Counter-ions that a name gives are not always drawn. Where a SMILES comes first, the peptide text is derived from it. [ ]: non-standard residue; d: D form. Hyp = O=C(O)[C@@H]1C[C@@H](O)CN1
# Legend:
# bleeding time = assay: Tail bleeding assay; type: in vivo, ICR mice; settings: mice, n = 10; for Effect on bleeding time (BT) (in words): doses of 300 and 400 μmol/kg b.w. oral; for Bleeding time (BT): 100 μmol/kg b.w. oral, tail cut 3 mm, saline 37 °C, maximum 900 s
# thymus and spleen = assay: Thymus index and spleen index; type: in vivo, ICR mice; settings: oral administration at doses of 300 or 450 μmol/kg b.w.; mice
# Outline: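 The same orally dosed ICR mice (300 or 450 μmol/kg b.w. peptide, saline vehicle) were weighed and sacrificed after the tail-bleeding test. Thymus and spleen were excised, washed in PBS, blotted and weighed. Indices were computed as organ weight / body weight (mg/g). Gross appearance of the organs was checked for atrophy, hyperplasia or swelling.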
# [1] = test system: platelet aggregation induced by ADP; assay: Inhibition of ADP-induced platelet aggregation in vitro; type: cell-based, rat; settings: data not shown
# Outline: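 Rat aortic blood was anticoagulated with sodium citrate (1:9, v/v) and spun at 50 × g for 10 min to give PRP. A further 750 × g, 10 min spin gave PPP, used to dilute PRP to 2–3 × 10^8. PRP was preincubated with buffer or peptide for 5 min at 37 °C, then ADP (0.1 mM) was added. Aggregation at 5 min was read on an aggregometer. Inhibition % was calculated versus the buffer control, and IC50 was derived by curve fitting.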
# [2] = test system: platelet aggregation induced by ADP; settings: read-out: IC50 of antiplatelet activity induced by ADP; cited from earlier work
# [3] = test system: human platelet aggregation; settings: at 1 mg/mL; cited from earlier work
molecule,measurement,setting,value
"O=C(O)CC[C@H](NC(=O)CNC(=O)[C@@H]1C[C@@H](O)CN1)C(=O)N[C@@H](Cc1ccccc1)C(=O)NCC(=O)O [OGEFG, Hyp-Gly-Glu-Phe-Gly] (H-[Hyp]GEFG-OH)",Effect on bleeding time (BT) (in words),bleeding time,no significant increase in BT
same,Acute toxicological effects (in words),thymus and spleen,no acute toxicological effects
"CC(=O)Oc1ccccc1C(=O)O [aspirin, Aspirin, reference compound]",Bleeding time (BT),bleeding time,5.345 min
VFPQ,Activity against ADP-induced platelet aggregation (in words),[1],poor activities
"COC(=O)[C@H](c1ccccc1Cl)N1CCc2sccc2C1 [clopidogrel, clopidogrel hydrogen sulfate, reference compound]",Bleeding time (BT),bleeding time,> 15 min
"N[C@@H](CC(=O)O)C(=O)N[C@@H](CCC(=O)O)C(=O)NCC(=O)N1CCC[C@H]1C(=O)O [DEGP, Asp-Glu-Gly-Pro] (H-DEGP-OH)",Effect on bleeding time (BT) (in words),bleeding time,no significant increase in BT
same,Acute toxicological effects (in words),thymus and spleen,no acute toxicological effects
SSGE,IC50,[2],480 µM
LTFPRIVFVLG,Inhibition of platelet aggregation,[3],76.69%
